Our source for the EC50, MCC and CC50 values is ChEMBL document CHEMBL1143578, “From 1-acyl-beta-lactam human cytomegalovirus protease inhibitors to 1-benzyloxycarbonylazetidines with improved antiviral activity. A straightforward approach to convert covalent to noncovalent inhibitors” (J Med Chem, 2005).

Structures are written as SMILES.

The test system of assay [1] is HEL. The experiment in a line: Effective concentration required to inhibit human cytomegalo virus AD-169 induced cytopathicity in HEL fibroblast cell line after 7 days of postinfection. The settings on record: 168 h. Type of assay: functional, cell-based. A digest of the protocol:
(§1)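 Confluent HEL fibroblasts were infected with 100 PFU/well for 2 h, then residual virus was removed. Cells were incubated with a range of compound concentrations, in duplicate, for 7 days at 37 °C. Cells were ethanol-fixed and Giemsa-stained, and cytopathogenicity was scored microscopically. EC50 was read from plots of % cytopathogenicity against concentration.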

For assay [2], the system named is HEL. Kind of assay: Effective concentration required to reduce Varicella-Zoster virus OKA(TK) plaque formation after 5 days in HEL fibroblast cell line. Type of assay: functional, cell-based. The settings on record: Homo sapiens, 120 h. A digest of the protocol: (§2)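 Confluent HEL cells were inoculated with VZV at 20 PFU/well for 2 h. Residual virus was removed and varying compound concentrations were added in duplicate. Plaques were counted after 5 days. EC50 is the concentration halving plaque formation relative to untreated controls.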

Assay [3] has as its system HEL. Kind of assay: Minimum cytotoxic concentration required to cause a microscopically visible alteration of HEL fibroblast cell morphology. Type of assay: functional. The settings on record: Homo sapiens. An outline of the steps: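 HEL cell morphology was examined under the microscope after compound exposure. MCC is the lowest concentration producing a detectable alteration in morphology.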

The test system of assay [4] is HEL. Kind of assay: Cytotoxic concentration required to reduce HEL cell growth. Type of assay: functional. The settings on record: Homo sapiens. An outline of the steps:
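HEL cells seeded at 5 × 10³ cells/well and allowed to proliferate 24 h, then exposed to a range of compound concentrations for 3 days at 37 °C. Cell number was counted with a Coulter counter. CC50 is the concentration giving 50% growth reduction versus untreated controls, read from plots of cell number (% of control) against concentration.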

For assay [5], the system named is HEL. Kind of assay: Effective concentration required to reduce Varicella-Zoster virus 07/1(TK-) plaque formation after 5 days in HEL fibroblast cell line. Type of assay: functional, cell-based. The settings on record: Homo sapiens, 120 h. An outline of the steps:
as §2

The subject of assay [6] is HEL. Kind of assay: Effective concentration required to inhibit human cytomegalo virus Davis induced cytopathicity in HEL fibroblast cell line after 7 days of postinfection. Type of assay: functional, cell-based. The settings on record: 168 h. An outline of the steps:
as §1

`COC(=O)[C@]1(Cc2ccccc2)CCN1C(=O)N[C@@H](C)c1ccccc1`: the EC50 in assay [1] is > 20 µM; in assay [2], 50 µM; in assay [5], 50 µM. The MCC in assay [3] was > 50 µM. In addition, the CC50 in assay [4] was > 50 µM.
With `C[C@@H](NC(=O)N1CCC1(Cc1ccccc1)C(=O)OC(C)(C)C)c1ccccc1` (stereo not given in full), the concentration giving a half-maximal response (EC50) was 40 µM in assay [1], 33 µM in assay [6], 36 µM in assay [2] and 25 µM in assay [5]. Also, the MCC in assay [3] was found to be 400 µM. The CC50 in assay [4] is 57 µM.
As to `C[C@H](NC(=O)N1C(=O)C[C@@]1(Cc1ccccc1)C(=O)O)c1ccccc1`, the EC50 in assay [2] is > 200 µM; in assay [5], 110 µM. The molecule also yielded an MCC in assay [3] of 200 µM.
For the molecule `Nc1nc2c(ncn2COCCO)c(=O)[nH]1` [ACYCLOVIR], the EC50 in assay [1] was determined as 17 µM; in assay [6], 20 µM; in assay [2], 7.1 µM; in assay [5] it was 111 µM. Also, in assay [3], the MCC is > 1200 µM. The molecule further returned a CC50 in assay [4] of 511 µM.
With `COC(=O)[C@@]1(Cc2ccccc2)CCN1C(=O)N[C@@H](C)c1ccccc1`, the EC50 in assay [1] is > 20 µM; in assay [2] it was > 50 µM; in assay [5] it was > 50 µM. For the same molecule, the MCC in assay [3] is > 50 µM. The CC50 in assay [4] was > 50 µM.
On to `Nc1nc2c(ncn2COC(CO)CO)c(=O)[nH]1` [GANCICLOVIR], for which the MCC in assay [3] was > 1500 µM.
On to `CC(C)(C)OC(=O)[C@]1(Cc2ccccc2)CC(=O)N1C(=O)Nc1ccccc1`, for which the EC50 in assay [1] worked out at 50 µM; in assay [6] it was 50 µM; in assay [2], 33 µM; in assay [5], 13 µM. In addition, in assay [3], the MCC is 200 µM.
On to `COC(=O)[C@]1(Cc2ccccc2)CC(=O)N1C(=O)N[C@@H](C)c1ccccc1`, for which the EC50 in assay [1], in assay [2] and in assay [5] was > 50 µM in each case. Also, the MCC in assay [3] was > 50 µM. Further, in assay [4], the CC50 was > 50 µM.
`O=c1[nH]c(=O)n([C@H]2C[C@H](O)[C@@H](CO)O2)cc1/C=C/Br` [BRIVUDINE]: the EC50 in assay [1] is > 100 µM; in assay [6], > 100 µM; in assay [5], 103 µM. Besides, the MCC in assay [3] was 1200 µM. Besides, half-maximal cytotoxicity in assay [4] (CC50) was put at 249 µM.
Consider `C[C@H](NC(=O)C1(Cc2ccccc2)CCN1C(=O)OCc1ccccc1)C(=O)O` (stereo not given in full), for which the EC50 was > 400 µM in assay [1], > 80 µM in assay [6], > 80 µM in assay [2] and > 80 µM in assay [5]. The MCC in assay [3] was ≥ 400 µM. It took 124 µM to reach half-maximal cytotoxicity in assay [4] (CC50).
In the case of `C[C@H](NC(=O)N1C(=O)C[C@@]1(Cc1ccccc1)C(=O)OC(C)(C)C)c1ccccc1`, the EC50 was 37 µM in assay [2] and 20 µM in assay [5]. In assay [3], this molecule registered an MCC of 200 µM.
As to `CC(C)(C)OC(=O)C1(Cc2ccccc2)CC(=O)N1C(=O)OCc1ccccc1` (stereo not given), the values for the EC50 in assay [2] and in assay [5] were 12 µM and 8 µM, respectively. For the same molecule, in assay [3], the MCC came out at 50 µM.
For `COC(=O)[C@@]1(Cc2ccccc2)CC(=O)N1C(=O)N[C@@H](C)c1ccccc1`, the EC50 in assay [1], in assay [2] and in assay [5] was > 50 µM in each case. Besides, in assay [3], the MCC is > 50 µM. The CC50 in assay [4] is > 50 µM.
`CC(C)(C)NC(=O)C1(Cc2ccccc2)CCN1C(=O)OCc1ccccc1` (stereo not given): the EC50 in assay [1] is 5.5 µM; in assay [6], 4.4 µM; in assay [2], > 3.2 µM; in assay [5], > 16 µM. For the same molecule, the MCC in assay [3] was ≥ 16 µM. This molecule came in with a CC50 in assay [4] of 36 µM.
`C[C@@H](NC(=O)N1C(=O)C[C@]1(Cc1ccccc1)C(=O)O)c1ccccc1`: the EC50 in assay [2] and in assay [5] was > 200 µM each time. The same molecule yielded an MCC in assay [3] of 200 µM.
Regarding `O=C(OCc1ccccc1)N1CCC1(Cc1ccccc1)C(=O)NC1CCCCC1` (stereo not given), the EC50 was 5.9 µM in assay [1], 3.2 µM in assay [6], 7.8 µM in assay [2] and 5.1 µM in assay [5]. Further, the MCC in assay [3] is ≥ 16 µM. In addition, the CC50 in assay [4] was 37 µM.
For `CNC(=O)[C@H](C)NC(=O)C1(Cc2ccccc2)CCN1C(=O)OCc1ccccc1` (stereo not given in full), the EC50 in assay [1] is 7.4 µM; in assay [6] it was 5 µM; in assay [2], > 50 µM; in assay [5], > 50 µM. For the same molecule, the MCC in assay [3] is > 50 µM. For the same molecule, the CC50 in assay [4] was > 50 µM.
On to `C[C@@H](NC(=O)N1C(=O)C[C@@]1(Cc1ccccc1)C(=O)O)c1ccccc1`, for which the EC50 is > 200 µM in assay [6] and 151 µM in assay [5]. In assay [3], the MCC is > 200 µM.
For the molecule `O=C1C[C@H](Cc2ccccc2)N1C(=O)NCc1ccccc1`, the cytotoxic concentration (CC50) in assay [4] was > 250 µM.
With `Nc1ccn(C[C@@H](CO)OCP(=O)(O)O)c(=O)n1` [CIDOFOVIR], the EC50 in assay [1] was 0.6 µM; in assay [6], 1 µM. Besides, the MCC in assay [3] is > 1400 µM.
Consider `C[C@@H](NC(=O)N1C(=O)C[C@@]1(Cc1ccccc1)C(=O)OC(C)(C)C)c1ccccc1`, for which the EC50 in assay [2] is > 50 µM; in assay [5] it was 23 µM. For the same molecule, the MCC in assay [3] is 200 µM.
As to `CC(C)(C)OC(=O)N1C(=O)CC1(Cc1ccccc1)C(=O)OC(C)(C)C` (stereo not given), the concentration giving a half-maximal response (EC50) in assay [1] and in assay [6] was > 200 µM throughout. Besides, the MCC in assay [3] is > 200 µM.
On to `C[C@H](NC(=O)C1(Cc2ccccc2)CCN1C(=O)OCc1ccccc1)C(=O)OC(C)(C)C` (stereo not given in full), for which the concentration for a half-maximal effect (EC50) was 16 µM in assay [1], 4.4 µM in assay [6], 16 µM in assay [2] and > 16 µM in assay [5]. In assay [3], the MCC came out at 80 µM. For the same molecule, in assay [4], the CC50 is 33 µM.
Take `C[C@@H](NC(=O)N1C(=O)C[C@]1(Cc1ccccc1)C(=O)OC(C)(C)C)c1ccccc1`: the EC50 in assay [2] and in assay [5] was > 50 µM in each case. Also, the MCC in assay [3] is > 200 µM.
As for `C[C@H](NC(=O)C1(Cc2ccccc2)CCN1C(=O)OCc1ccccc1)C(N)=O` (stereo not given in full), the EC50 in assay [1] was 39 µM; in assay [6] it was 32 µM; in assay [2] it was > 80 µM; in assay [5] it was > 80 µM. Also, the MCC in assay [3] was ≥ 400 µM. Moreover, the CC50 in assay [4] was 50 µM.
As for `C[C@H](NC(=O)N1C(=O)C[C@]1(Cc1ccccc1)C(=O)O)c1ccccc1`, the EC50 is > 200 µM in assay [6] and 111 µM in assay [5]. For the same molecule, in assay [3], the MCC was > 200 µM.
Take `COC(=O)[C@H](C)NC(=O)C1(Cc2ccccc2)CCN1C(=O)OCc1ccccc1` (stereo not given in full): the EC50 in assay [1], in assay [6], in assay [2] and in assay [5] was > 80 µM throughout. Also, in assay [3], the MCC was 400 µM. In assay [4], this molecule displayed a CC50 of 50 µM.
On to `CC(C)(C)OC(=O)C1(Cc2ccccc2)CCN1C(=O)OCc1ccccc1` (stereo not given), for which the EC50 in assay [1] is 0.7 µM; in assay [6], 0.6 µM; in assay [2], > 2 µM; in assay [5], > 2 µM. The molecule further returned an MCC in assay [3] of 5 µM.
`COC(=O)N1CCC1(Cc1ccccc1)C(=O)N[C@@H](C)C(N)=O` (stereo not given in full): the EC50 is > 400 µM in assay [1], > 400 µM in assay [6], > 400 µM in assay [2] and 346 µM in assay [5]. Besides, the MCC in assay [3] is > 400 µM. Further, the half-maximal cytotoxic concentration (CC50) in assay [4] was > 200 µM.
As to `C[C@H](NC(=O)N1C(=O)C[C@]1(Cc1ccccc1)C(=O)OC(C)(C)C)c1ccccc1`, the EC50 in assay [2] was > 50 µM; in assay [5] it was 14 µM. The molecule further gave an MCC in assay [3] of 200 µM.
